# ChEMBL document CHEMBL5058577, “EUbOPEN Chemogenomics Library 2 (Multiplex)” (2022)
# Test system: U2OS
# Assay: Multiplex assay against U2OS
# Type: toxicity, cell-based
# Details: human
# Summary of the method: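 At seeding, live cells were stained with Hoechst33342, BioTracker Green Microtubule Cytoskeleton Dye, MitoTracker Red and Annexin V Alexa Fluor 680. After compound addition they were imaged on a CQ1 microscope at 37°C and 5% CO2, and CellPathfinder machine-learning gating sorted them into Hoechst high-intensity objects or normal cells, with normal cells further split into healthy, pyknosed or fragmented nuclei and pyknosed cells into mitotic or apoptotic. Tubulin, mitochondrial-mass and membrane-permeability phenotypes are given as per cents of cells with healthy nuclei.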
# [1] = 12 h, 1 µM, compound concentration 1 uM, replicate 1
# [2] = 12 h, 1 µM, compound concentration 1 uM, replicate 2
# [3] = 12 h, 10 µM, compound concentration 10 uM, replicate 1
# [4] = 12 h, 10 µM, compound concentration 10 uM, replicate 2
# [5] = 24 h, 1 µM, compound concentration 1 uM, replicate 1
# [6] = 24 h, 1 µM, compound concentration 1 uM, replicate 2
# [7] = 24 h, 10 µM, compound concentration 10 uM, replicate 1
# [8] = 24 h, 10 µM, compound concentration 10 uM, replicate 2
# [9] = 48 h, 1 µM, compound concentration 1 uM, replicate 1
# [10] = 48 h, 1 µM, compound concentration 1 uM, replicate 2
# [11] = 48 h, 10 µM, compound concentration 10 uM, replicate 1
# [12] = 48 h, 10 µM, compound concentration 10 uM, replicate 2
smiles,measurement,setting,value
CN1CCN(c2cc(-c3ccccc3)nc(N)n2)CC1,Population Apoptotic (%),[1],80%
same,Population Fragmented Nuclei (%),[1],32%
same,Population Healthy Nuclei (%),[1],61%
same,Population Hoechst High Intensity Objects (%),[1],2%
same,Population Membrane Permeable-Phenotype (%),[1],5%
same,Population Mitochondria Different-Phenotype (%),[1],2%
same,Population Mitotic Cells (%),[1],20%
same,Population Normal (%),[1],97%
same,Population Pyknosed Nuclei (%),[1],6%
same,Population Tubulin-Different-Phenotype (%),[1],2%
same,Total Cell Count,[1],235
same,Population Apoptotic (%),[2],62%
same,Population Fragmented Nuclei (%),[2],17%
same,Population Healthy Nuclei (%),[2],76%
same,Population Hoechst High Intensity Objects (%),[2],1%
same,Population Membrane Permeable-Phenotype (%),[2],7%
same,Population Mitochondria Different-Phenotype (%),[2],5%
same,Population Mitotic Cells (%),[2],37%
same,Population Normal (%),[2],98%
same,Population Pyknosed Nuclei (%),[2],5%
same,Population Tubulin-Different-Phenotype (%),[2],11%
same,Total Cell Count,[2],141
same,Population Apoptotic (%),[3],86%
same,Population Fragmented Nuclei (%),[3],30%
same,Population Healthy Nuclei (%),[3],63%
same,Population Hoechst High Intensity Objects (%),[3],0%
same,Population Membrane Permeable-Phenotype (%),[3],5%
same,Population Mitochondria Different-Phenotype (%),[3],3%
same,Population Mitotic Cells (%),[3],13%
same,Population Normal (%),[3],99%
same,Population Pyknosed Nuclei (%),[3],6%
same,Population Tubulin-Different-Phenotype (%),[3],3%
same,Total Cell Count,[3],252
same,Population Apoptotic (%),[4],73%
same,Population Fragmented Nuclei (%),[4],8%
same,Population Healthy Nuclei (%),[4],80%
same,Population Hoechst High Intensity Objects (%),[4],1%
same,Population Membrane Permeable-Phenotype (%),[4],10%
same,Population Mitotic Cells (%),[4],26%
same,Population Normal (%),[4],98%
same,Population Pyknosed Nuclei (%),[4],10%
same,Population Tubulin-Different-Phenotype (%),[4],7%
same,Total Cell Count,[4],139
same,Population Apoptotic (%),[5],86%
same,Population Fragmented Nuclei (%),[5],25%
same,Population Healthy Nuclei (%),[5],65%
same,Population Hoechst High Intensity Objects (%),[5],1%
same,Population Membrane Permeable-Phenotype (%),[5],7%
same,Population Mitochondria Different-Phenotype (%),[5],1%
same,Population Mitotic Cells (%),[5],13%
same,Population Normal (%),[5],98%
same,Population Pyknosed Nuclei (%),[5],8%
same,Population Tubulin-Different-Phenotype (%),[5],4%
same,Total Cell Count,[5],278
same,Population Apoptotic (%),[6],80%
same,Population Fragmented Nuclei (%),[6],21%
same,Population Healthy Nuclei (%),[6],73%
same,Population Membrane Permeable-Phenotype (%),[6],6%
same,Population Mitotic Cells (%),[6],20%
same,Population Pyknosed Nuclei (%),[6],5%
same,Population Tubulin-Different-Phenotype (%),[6],9%
same,Total Cell Count,[6],177
same,Population Apoptotic (%),[7],100%
same,Population Fragmented Nuclei (%),[7],23%
same,Population Healthy Nuclei (%),[7],69%
same,Population Hoechst High Intensity Objects (%),[7],1%
same,Population Membrane Permeable-Phenotype (%),[7],9%
same,Population Mitochondria Different-Phenotype (%),[7],3%
same,Population Mitotic Cells (%),[7],0%
same,Population Normal (%),[7],98%
same,Population Pyknosed Nuclei (%),[7],6%
same,Population Tubulin-Different-Phenotype (%),[7],7%
same,Total Cell Count,[7],287
same,Population Apoptotic (%),[8],81%
same,Population Fragmented Nuclei (%),[8],12%
same,Population Healthy Nuclei (%),[8],80%
same,Population Hoechst High Intensity Objects (%),[8],2%
same,Population Membrane Permeable-Phenotype (%),[8],4%
same,Population Mitochondria Different-Phenotype (%),[8],4%
same,Population Mitotic Cells (%),[8],18%
same,Population Normal (%),[8],97%
same,Population Tubulin-Different-Phenotype (%),[8],2%
same,Total Cell Count,[8],166
same,Population Apoptotic (%),[9],83%
same,Population Fragmented Nuclei (%),[9],21%
same,Population Healthy Nuclei (%),[9],69%
same,Population Hoechst High Intensity Objects (%),[9],2%
same,Population Membrane Permeable-Phenotype (%),[9],5%
same,Population Mitochondria Different-Phenotype (%),[9],1%
same,Population Mitotic Cells (%),[9],16%
same,Population Normal (%),[9],97%
same,Population Pyknosed Nuclei (%),[9],9%
same,Population Tubulin-Different-Phenotype (%),[9],2%
same,Total Cell Count,[9],409
same,Population Apoptotic (%),[10],69%
same,Population Fragmented Nuclei (%),[10],19%
same,Population Healthy Nuclei (%),[10],75%
same,Population Hoechst High Intensity Objects (%),[10],3%
same,Population Mitochondria Different-Phenotype (%),[10],2%
same,Population Mitotic Cells (%),[10],30%
same,Population Normal (%),[10],96%
same,Population Pyknosed Nuclei (%),[10],5%
same,Population Tubulin-Different-Phenotype (%),[10],7%
same,Total Cell Count,[10],267
same,Population Apoptotic (%),[11],100%
same,Population Fragmented Nuclei (%),[11],19%
same,Population Healthy Nuclei (%),[11],71%
same,Population Hoechst High Intensity Objects (%),[11],1%
same,Population Membrane Permeable-Phenotype (%),[11],5%
same,Population Mitochondria Different-Phenotype (%),[11],3%
same,Population Mitotic Cells (%),[11],0%
same,Population Normal (%),[11],98%
same,Population Pyknosed Nuclei (%),[11],8%
same,Population Tubulin-Different-Phenotype (%),[11],6%
same,Total Cell Count,[11],420
same,Population Apoptotic (%),[12],88%
same,Population Fragmented Nuclei (%),[12],11%
same,Population Healthy Nuclei (%),[12],78%
same,Population Membrane Permeable-Phenotype (%),[12],2%
same,Population Mitotic Cells (%),[12],12%
same,Population Pyknosed Nuclei (%),[12],10%
same,Population Tubulin-Different-Phenotype (%),[12],1%
same,Total Cell Count,[12],254
